The source made the active and inactive calls. The rule behind the calls is not given here.
Key:
Jurkat [1] = assay: Cell cycle arrest in human Jurkat cells assessed as accumulation at G2/M phase at >20 nM after 24 hrs by propidium iodide staining-based flow cytometry; assay type: functional
Procedure, shortened: (§1)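 Jurkat, HT-29 and HeLa cells in exponential growth (5 × 10^5 cells) treated 24 h at a range of concentrations. Fixed in ice-cold 70% ethanol, lysed with buffer containing RNase A and 0.1% Triton X-100, stained with propidium iodide. DNA content read by flow cytometry and the percentage of cells per cycle phase derived from DNA histograms.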

A549 [2] = assay: Cytotoxicity against human A549 cells after 72 hrs by MTT assay; assay type: functional, cell-based; conditions: A549, 72 h
HeLa [3] = assay: Cell cycle arrest in human HeLa cells assessed as accumulation at G2/M phase at >20 nM after 24 hrs by propidium iodide staining-based flow cytometry; assay type: functional; procedure, shortened: as §1
HeLa [4] = assay: Induction of apoptosis in human HeLa cells assessed as PARP cleavage at 10 nM after 24 hrs by Western Blot analysis; assay type: functional, cell-based
Procedure, shortened: (§2)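 HeLa cells exposed to 10 or 100 nM for 24 or 48 h, washed in ice-cold PBS, lysed on ice 30 min, spun at 15000g at 4 °C. 20 μg protein run on 7.5–15% SDS–PAGE, blotted to PVDF, blocked overnight at 4 °C. Primary antibodies 2 h at room temperature, peroxidase secondary 60 min, ECL detection, β-actin reprobe as loading control.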

[5] = Cytotoxicity against human LoVo/DX cells after 72 hrs by MTT assay; assay type: functional, cell-based
Procedure, shortened: (§3)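 MTT viability test: 8 × 10^3 cells per well settled 18 h at 37 °C, 5% CO2, then given fresh medium with compound (from 10 mM DMSO stocks, final DMSO ≤0.25%) for 72 h. […] CEMVbl-100 is a vinblastine-selected P-gp line; LoVoDoxo is grown in Ham's F12 with 0.1 μg/mL doxorubicin. Resistance index = resistant IC50/parental IC50.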

HeLa [6] = assay: Cell cycle arrest in human HeLa cells assessed as accumulation at G2/M phase at 20 nM after 24 hrs by propidium iodide staining-based flow cytometry; assay type: functional; procedure, shortened: as §1
HeLa [7] = assay: Induction of apoptosis in human HeLa cells assessed as ROS production at 10 to 100 nM after 24 to 48 hrs by H2-DCFDA staining-based flow cytometry relative to control; assay type: functional, cell-based
Procedure, shortened: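 HeLa cells treated 24 or 48 h, then stained with H2-DCFDA or hydroethidine. ROS read by flow cytometry against untreated control. Mean ± SEM of three independent experiments.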

PBL = assay: Cytotoxicity against human PBL cells after 72 hrs by MTT assay; assay type: cell-based
Procedure, shortened: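 Peripheral blood lymphocytes from healthy donors isolated on a Lymphoprep gradient and rested overnight in RPMI-1640 with 10% FBS. Nonadherent cells at 5 × 10^5 cells/mL, with 2.5 μg/mL PHA for proliferating cultures or without it for resting ones. Compound exposure 72 h, viability by MTT. Mean ± SEM of three experiments.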

HeLa [8] = assay: Cell cycle arrest in human HeLa cells assessed as variation in cyclin B expression at 10 to 100 nM after 24 to 48 hrs by Western Blot analysis; assay type: functional, cell-based; procedure, shortened: as §2
HeLa [9] = assay: Induction of apoptosis in human HeLa cells assessed as phosphorylated Mcl-1 at 10 nM after 48 hrs by Western Blot analysis; assay type: functional, cell-based; procedure, shortened: as §2
HeLa [10] = assay: Cytotoxicity against human HeLa cells after 72 hrs by MTT assay; assay type: functional, cell-based
CCRF-CEM = assay: Resistance index, ratio of IC50 for human CEM/VBL100 cells to IC50 for human CEM cells; assay type: functional; procedure, shortened: as §3
HeLa [11] = assay: Cell cycle arrest in human HeLa cells assessed as accumulation at G2/M phase after 24 hrs by propidium iodide staining-based flow cytometry; assay type: functional; procedure, shortened: as §1
HT-29 [12] = assay: Cell cycle arrest in human HT-29 cells assessed as accumulation at G2/M phase after 24 hrs by propidium iodide staining-based flow cytometry; assay type: functional; procedure, shortened: as §1
HT-29 [13] = assay: Ratio of Combretastatin A-4 IC50 to compound IC50 for human HT-29 cells; assay type: functional
A549 [14] = assay: Resistance index, ratio of IC50 for human A549-T12 cells to IC50 for human A549 cells; assay type: functional
Procedure, shortened: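 Mean ± SE of at least three independent experiments. Resistance ratio = IC50 in resistant line/IC50 in nonresistant line.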

HeLa [15] = assay: Induction of apoptosis in human HeLa cells assessed as survivin phosphorylation on Thr32 after 24 to 48 hrs by Western Blot analysis; assay type: functional, cell-based; procedure, shortened: as §2
Mus musculus = assay: Toxicity in Balb/c mouse xenografted with mouse BNL 1ME A.7R.1 cells assessed as decrease in body weight at 5 mg/kg, ip; assay type: organism-based; parameters: dose 5 mg/kg, route intraperitoneal; conditions: in vivo
Procedure, shortened: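 Male Balb/c mice, 8 weeks old, given 10^7 syngeneic BNL 1ME A.7R.1 hepatoma cells subcutaneously in the dorsal region in 200 μL PBS. Randomised to groups of five. Dosed intraperitoneally once daily for 7 days at 5 mg/kg in 0.9% NaCl with 5% PEG 400 and 0.5% Tween 80, against vehicle and CA-4P. Tumours measured daily by caliper, V = AB2/2; body weight recorded. Mean ± SEM.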

MCF7 = assay: Cytotoxicity against human MCF7 cells after 72 hrs by MTT assay; assay type: functional, cell-based; conditions: MCF7, 72 h
HeLa [16] = assay: Induction of apoptosis in human HeLa cells assessed as reduction of Xiap expression at 10 nM after 24 hrs by Western Blot analysis; assay type: functional, cell-based; procedure, shortened: as §2
LoVo = assay: Resistance index, ratio of IC50 for human LoVo/DX cells to IC50 for human LoVo cells; assay type: functional; procedure, shortened: as §3
HeLa [17] = assay: Cell cycle arrest in human HeLa cells assessed as reduction in phosphorylated cdc2 Tyr15 level at 10 to 100 nM after 24 to 48 hrs by Western Blot analysis; assay type: functional, cell-based; procedure, shortened: as §2
[18] = Selectivity ratio of IC50 for human CEM cells to IC50 for human PHA-stimulated PBL cells; assay type: ADME, cell-based; conditions: CEM cells and PHA-stimulated PBL cells, read-out: Ratio IC50
Jurkat [19] = assay: Cytotoxicity against human Jurkat cells after 72 hrs by MTT assay; assay type: functional, cell-based
Procedure, shortened: (§4)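 Cells plated at 8 × 10^3 per well, 18 h at 37 °C, 5% CO2, then fresh medium with graded compound concentrations (DMSO ≤0.25%) for 72 h. Jurkat, SEM, HL-60 grown in RPMI-1640; A549, HeLa, HT-29, MCF-7 in DMEM; 10% FBS with penicillin/streptomycin. MTT viability read-out; IC50 vs 0.25% DMSO controls; mean ± SE of at least three independent experiments.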

[20] = Selectivity ratio of IC50 for human Jurkat cells to IC50 for human PHA-stimulated PBL cells; assay type: ADME, cell-based; conditions: Jurkat cells and PHA-stimulated PBL cells, read-out: Ratio IC50
HeLa [21] = assay: Induction of apoptosis in human HeLa cells assessed as mitochondrial membrane depolarization after 24 to 48 hrs by JC-1 staining; assay type: functional, cell-based
Procedure, shortened: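 HeLa cells treated 24 or 48 h, then stained with the potentiometric dye JC-1. Proportion of cells with depolarised mitochondria read by flow cytometry. Mean ± SEM of three independent experiments.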

HeLa [22] = assay: Induction of apoptosis in human HeLa cells assessed as decrease in unphosphorylated Mcl-1 at 10 to 100 nM after 24 hrs by Western Blot analysis; assay type: functional, cell-based; procedure, shortened: as §2
[23] = Cytotoxicity against human SEM cells after 72 hrs by MTT assay; assay type: functional, cell-based; procedure, shortened: as §4

## COC(=O)c1sc2cc(OC)ccc2c1Nc1cc(OC)c(OC)c(OC)c1
Jurkat [1]
  Activity: >80%
A549 [2]
  IC50: 8.5 nM
HeLa [3]
  Activity: >80%
HeLa [4]
  Activity: Active
[5]
  IC50: 0.4 nM
HeLa [6]
  Activity: Active
HeLa [7]
  Activity: Active
PBL
  IC50: > 10 µM
HeLa [8]
  Activity: inactive
HeLa [9]
  Activity: inactive
HeLa [10]
  IC50: 0.28 nM
CCRF-CEM
  Ratio IC50: 0.4
HeLa [11]
  Activity: Dose-dependent effect
HT-29 [12]
  Activity: Dose-dependent effect
HT-29 [13]
  Ratio IC50: 2
A549 [14]
  Ratio IC50: 1.5
HeLa [15]
  Activity: Active
Mus musculus
  Activity: Toxic
MCF7
  IC50: 0.7 nM
HeLa [16]
  Activity: Active
LoVo
  Ratio IC50: 1.3
HeLa [17]
  Activity: Active
[18]
  selectivity ratio: 2000
Jurkat [19]
  IC50: 1.7 nM
[20]
  selectivity ratio: 2000
HeLa [21]
  Activity: Dose-dependent effect
HeLa [22]
  Activity: Active
[23]
  IC50: 10.3 nM

Source: ChEMBL document CHEMBL2331329, “Synthesis and biological evaluation of 2-(alkoxycarbonyl)-3-anilinobenzo[b]thiophenes and thieno[2,3-b]pyridines as new potent anticancer agents” (J Med Chem, 2013)
